proCasp7 act – procaspase-7 activators, primary screen, counter-screen for procaspase-3 activator project, biochemical, absorbance, HTS, human | recombinant procaspase-7, Ac-DEVD-pNA absorbance 405 nm; D23A/D198A/D206A triple mutant, cannot self-cleave; scale: DMSO 0, 5 µM enzyme 100 | actives 0.093% (n = 330,000) | activation, % at 8.5 µM | Caspase-7 (Homo sapiens), P55210;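 active = percent activation above the screen-wide mean plus 3 SD, cut at about 25% in these data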
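Test system: Procaspase-7 triple mutant (PC-7 D3A). Also added: Ac-DEVD-pNA substrate, 400 µM as added. Schedule: 1 h enzyme–compound preincubation and 2 h substrate reaction, both 25 °C. Signal: p-Nitroaniline absorbance at 405 nm, read at 0 and 120 min. Control set: low DMSO alone, high DMSO plus 5 µM PC-7.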
MsrA inhibitor – bovine MsrA enzyme inhibitors, primary screen, biochemical, absorbance, HTS; actives 0.75% (n = 360,000); purified bovine MsrA, absorbance read-out; Methionine sulfoxide reductase A (Bos taurus); inhibition, % at 15.5 µM
MsrA act – bovine MsrA enzyme activators, primary screen, biochemical, absorbance, HTS; Methionine sulfoxide reductase A (Bos taurus); purified bovine MsrA, absorbance read-out; activation, % at 10.6 µM; actives 0.3% (n = 360,000); AID 602163, 2012; in the data active = activation above about 7.5%
A1 inh – caspase 3/7 activation in MEF A1-2A-BIM cells, primary screen, A1 inhibitor project, cell-based, luminescence, HTS | Caspase-Glo 3/7 luminescence, 3 h; percent of clofoctol response, vehicle zero | caspase activation, % (no concentration beside the values) | actives 0.066% (n = 330,000) | AID 2462, 2010;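 active = over half of replicate activation scores above 10%, or exactly half above 10 with the replicate mean above 10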
proCasp3 act – activators of human procaspase-3 D3A mutant, primary screen, biochemical, absorbance, PC-3 D3A mutant, single concentration. Caspase-3 (Homo sapiens), P42574. recombinant procaspase-3 D3A, Ac-DEVD-pNA absorbance 405 nm. activation, % at 8.5 µM. actives 0.11% (n = 330,000). AID 463141, 2010;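 active = activation above the mean of all tested compounds plus 3 SD, cut at about 21% in these data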
Target sequence (P42574 whole entry D9A/D28A/D175A): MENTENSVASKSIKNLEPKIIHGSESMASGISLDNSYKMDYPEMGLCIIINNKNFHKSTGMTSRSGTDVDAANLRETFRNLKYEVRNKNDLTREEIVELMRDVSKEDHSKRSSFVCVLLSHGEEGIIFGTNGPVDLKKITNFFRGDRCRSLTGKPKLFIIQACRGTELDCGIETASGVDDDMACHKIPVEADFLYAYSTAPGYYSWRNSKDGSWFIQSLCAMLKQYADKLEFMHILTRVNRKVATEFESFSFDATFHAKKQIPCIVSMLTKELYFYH
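Evaluation: percent activation relative to control range; Material: Procaspase-3 D3A mutant, all three cleavage aspartates alanine; Compound: single dose, 8.5 µM nominal compound, 0.8% DMSO; Replication: one well per compound; Signal: absorbance at 405 nm, 0 and 120 min; Schedule: 1 h preincubation plus 2 h reaction at 25 °C.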
MsrA inh confirm – bovine MsrA inhibitors, retest, confirmation, biochemical, absorbance, HTS; purified bovine MsrA, absorbance read-out; actives 41% (n = 2,300); inhibition, % at 15.5 µM; shares compounds with MsrA inhibitor;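 also: coupled to thioredoxin reductase with NADPH and selenocystamine and DMSO as substrate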
Each line names hits and unclear results; the compound was inactive in the other large screens (follow-up assays come after a bar, where shown). A selection: hits, their analogues and other compounds. The true share with any hit is near 1.2%. Rule as the data show it, unless noted: active = inhibition above about 4.5%; inactive = the rest.

C/C(=N\Nc1ccc([N+](=O)[O-])cc1[N+](=O)[O-])c1cccnc1	MsrA inhibitor 13.0 | MsrA inh confirm 15.7
O=C(N[C@H](C(=O)N1CCC[C@H]1C(=O)NCCc1ccccc1Cl)c1ccccc1)c1ccc(Cl)c(Cl)c1	none (no result: proCasp7 act, MsrA act, A1 inh, proCasp3 act)
O=C(CN1CCOCC1)Nc1ccc([N+](=O)[O-])cc1Br	none
CN(C)CCCN1C(=O)C(=O)/C(=C(/O)c2ccncc2)C1c1cccnc1 (configuration not stated)	MsrA inhibitor 6.6 (no result: proCasp7 act, A1 inh, proCasp3 act) | MsrA inh confirm inactive
COc1ccc(/C=N/Nc2nn3cnnc3c3ccccc23)cc1	MsrA inhibitor 5.1 | MsrA inh confirm inactive
CCS(=O)(=O)CCSc1nc2ccccc2o1	MsrA inhibitor 6.1 | MsrA inh confirm inactive
COc1ccc(S(=O)(=O)NC(=O)C2(C)CCN2C(=O)COc2ccc(Cl)cc2)cc1OC (configuration not stated)	none (no result: proCasp7 act, A1 inh, proCasp3 act)
Cc1ccc(S(=O)(=O)N2CCN(C(=O)COC(=O)c3ccccc3OC(F)F)CC2)c(C)c1	none (no result: proCasp7 act, A1 inh, proCasp3 act)
Cc1nc(C)c(C(=O)N/N=C/c2cn(C)c3ccccc23)s1	MsrA inhibitor 5.1 | MsrA inh confirm inactive
Nc1cc2sc(-c3ccc(C(=O)O)cc3)nc2cc1Cl	MsrA inhibitor 5.5 | MsrA inh confirm inactive
CC(C)(C)c1ccc(C#C[C@@H]2C=C[C@@H](O)[C@@H](COC(=O)NCc3ccccc3)O2)cc1	none (no result: proCasp7 act, MsrA act, A1 inh, proCasp3 act)
Cc1occc1C(=O)N/N=C/C=C/c1ccccc1	MsrA inhibitor 5.5 | MsrA inh confirm 5.1
O=C(NCCN1CCC(n2c(=O)[nH]c3ccccc32)CC1)c1c(F)cccc1F	none (no result: proCasp7 act, A1 inh, proCasp3 act)
O=C(O)c1cccc2c1-c1c(cccc1[N+](=O)[O-])C2	MsrA inhibitor 5.9 (no result: proCasp7 act, A1 inh, proCasp3 act) | MsrA inh confirm inactive
CCOC(=O)/C(C#N)=C/Nc1ccsc1C(C)=O	MsrA inhibitor 13.7 | MsrA inh confirm 7.2
CCN(CC)CCCN1C(=O)C(=O)/C(=C(/O)c2cc(C)ccc2C)C1c1cccnc1 (configuration not stated)	none
CCOC(=O)C1=C(c2ccccc2)OC(N)=C(C#N)C1c1ccco1 (configuration not stated)	MsrA inhibitor 6.3 | MsrA inh confirm inactive
CCCCCCCCN1C(=O)[C@@H](CC(=O)NCCCCc2ccccc2)C[C@@]2(C(=O)OC)C1=C[C@H](C(C)(C)C)O[C@@H]2C	none (no result: proCasp7 act, MsrA act, A1 inh, proCasp3 act)
Cc1c(OCC(N)=O)ccc2c(-c3ccccc3)cc(=O)oc12	MsrA inhibitor 31 | MsrA inh confirm 40
COC(=O)[C@H]1C[C@@]2(O)CN(S(=O)(=O)c3ccc(C)cc3)C[C@@]2(OC(=O)NC2CC2)C[C@H]1C(=O)OC	none (no result: proCasp7 act, A1 inh, proCasp3 act)
O=C(NCc1ccccc1)c1ccc(=O)oc1	MsrA inhibitor 7.5 | MsrA inh confirm 6.2
c1ccc2nc3c(nc2c1)CCCC3	none
COc1ccc(-c2cnnc(N/N=C/c3ccc(-c4ccc([N+](=O)[O-])cc4)o3)n2)cc1	none (no result: proCasp7 act, A1 inh, proCasp3 act)
CN1/C(=C\C(=O)COC(=O)c2ccc(O)c(O)c2)C(C)(C)c2ccccc21	MsrA inhibitor 4.8 (no result: MsrA act) | MsrA inh confirm inactive
C/C(=N\NC(N)=O)c1ccc(-n2ccnc2)cc1	none
COC1=C(c2ccccc2)C(=O)c2ccccc2C1=O	none
Cc1cccc(/C=N\Nc2cn[nH]c(=O)c2Cl)c1	MsrA inhibitor 8.1 | MsrA inh confirm 5.0
COC(=O)c1ccc(S(=O)(=O)N2CCCN(Cc3cccc(Br)c3F)CC2)n1C	MsrA inhibitor 15 | MsrA inh confirm 11
CCc1ccc(-n2c(=S)sc3c(=O)n(-c4ccccc4)c(SCC(=O)O)nc32)cc1	none
O=C(O)c1ccc(N/N=C/c2cccc(F)c2)cc1	MsrA inhibitor 6.8 | MsrA inh confirm 6.7
